PLC-beta3 inh = human PLC-beta3 inhibitors, primary screen, biochemical, fluorescence | 1-phosphatidylinositol 4,5-bisphosphate phosphodiesterase beta-3 (Homo sapiens), Q01970 | Purified PLC-beta3, fluorogenic substrate | inhibition, % at 12.2 µM | 370,000 compounds, 0.18% hits | AID 720704, 2013; in the data active = inhibition above about 11%;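 note: 0% = median of compound wells on plate and 100% = full blocker control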
ADAM17 inh = ADAM17 inhibitors, primary screen, biochemical, QFRET; Disintegrin and metalloproteinase domain-containing protein 17 (Homo sapiens), P78536; recombinant ADAM17, EDANS/DABCYL FRET peptide cleavage; 370,000 compounds, 0.83% hits; inhibition, % at 6.95 µM;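 active = inhibition above the mean of compounds lying between control limits plus 3 SD, set per campaign, cut at about 8.5% in these data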;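 note: 0% = DMSO-only wells as the low control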
Tn6 DDE FP = inhibitors of Tn6 peptide binding to fibrin DD(E), primary screen, biochemical, fluorescence polarization, human fibrin, Tn6 probe | Fibrinogen beta chain (Homo sapiens), P02675 | Fibrin DD(E) TRITC-Tn6 fluorescence polarization displacement | inhibition, % at 8.3 µM | 370,000 compounds, 0.21% hits | AID 720509, 2013;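 active = inhibition above a per-campaign cutoff: mean of compounds within control limits plus 3 SD, cut at about 15% in these data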;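 note: 0% = median of all compound wells on the plate and 100% = blocking peptide control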
Tn7 DDE FP = inhibitors of Tn7 peptide binding to fibrin DD(E), primary screen, biochemical, fluorescence polarization, human fibrin, Tn7 probe | 370,000 compounds, 0.13% hits | inhibition, % at 8.3 µM | AID 720508, 2013 | FP displacement of FITC-Tn7 peptide from fibrin DD(E); 0% = median of compound wells per plate;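 active = inhibition above the mean of compounds falling within the control limits plus 3 SD of them, cut at about 14% in these data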;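 note: 0% = plate median of compound wells and 100% = 10 µM Aha-Tn7 peptide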
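Measure: % inhibition scaled between sample-field median and high-control FP; Test system: human fibrin DD(E); Quantity: 2 µM final DD(E) protein; Doses: one dose, 8.3 µM nominal; Schedule: compound with protein 10 min, then 3 h after probe, room temperature; Detection: fluorescence polarization; Medium: Tris buffer with calcium and detergent, pH 7.8.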
ADAM10 inh = human ADAM10 inhibitors, primary screen, biochemical, QFRET, HTS; Disintegrin and metalloproteinase domain-containing protein 10 (Homo sapiens), O14672; recombinant ADAM10, EDANS/DABCYL FRET peptide cleavage, 3 h; inhibition, % at 7 µM; 370,000 compounds, 0.62% hits; AID 720582, 2013;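 active = inhibition above a per-campaign cutoff equal to the mean of compounds falling between control-based bounds plus 3 SD, cut at about 20% in these data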;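 note: 0% = DMSO wells while the 100% control is not disclosed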
PLC-gamma1 inh = PLC-gamma1 enzyme inhibitors, primary screen, biochemical, fluorescence, purified enzyme; fluorogenic substrate; inhibition, % at 12.2 µM; 370,000 compounds, 0.84% hits
PLCg1 ctr = PLC-gamma1 enzyme inhibitors, counter-screen for PLC-beta3 inhibitor project, biochemical, fluorescence; purified PLC-gamma1, fluorogenic substrate; 3,300 compounds, 3.1% hits; shares compounds with PLC-gamma1 inh; inhibition, % at 12.3 µM; AID 743258, 2014
PLCb3 confirm = PLC-beta3 inhibitor confirmation, biochemical, fluorescence, purified enzyme; shares compounds with PLC-gamma1 inh; fluorogenic substrate fluorescence; inhibition, % at 12.3 µM; 3,300 compounds, 1% hits; AID 743261, 2014; in the data active = inhibition above about 11%
An asterisk follows results filed as active; . = no result shown. Shown are actives, neighbours in structure and some others; about 2.3% of the full set was active somewhere. Cut-off read from the data, not from the text of the source, unless noted: active = inhibition above about 9.5%; inactive = the rest.

SMILES | PLC-beta3 inh | ADAM17 inh | Tn6 DDE FP | Tn7 DDE FP | ADAM10 inh | PLC-gamma1 inh | PLCg1 ctr | PLCb3 confirm
O=C(NC1=C(Nc2ccc(Cl)cc2)C(=O)c2ccccc2C1=O)c1ccccc1 | 5 | 0 | 0 | 1 | 4 | 5 | . | .
CN(C)c1nc(Nc2ccccc2)nc(Oc2ccc(=O)[nH]n2)n1 | 3 | -3 | 3 | 6 | 1 | 4 | . | .
CCCNC(=O)C[C@H]1CC[C@H]2[C@@H](COc3ccc(NC(=O)c4cncs4)cc3C(=O)N2C)O1 | 11* | -7 | -7 | 5 | 12 | 12* | 16* | 18*
O=C(c1ccccc1[N+](=O)[O-])N(CCc1ccccc1)Cc1ccccc1 | -6 | 1 | -3 | 4 | -3 | 0 | . | .
O=C(NCCc1ccncc1)C(F)(F)F | -1 | -8 | -3 | 9 | -11 | 11* | -2 | 1
C=CCN1[C@H](Cc2ccccc2)COc2cccc(N3CCCC3)c2S1(=O)=O | -2 | -2 | -1 | -4 | -8 | -1 | . | .
COc1ccc(CNC2CCC23CCC(c2ccccc2)CC3)cc1OC (centres undefined) | 2 | -1 | 0 | 4 | 2 | 2 | . | .
CCCCCCCN(c1ccccc1)C1C[C@H]2CCCC(=O)N3CC[C@@H](C1)[C@@H]23 (some centres undefined) | 0 | -1 | 1 | 4 | 7 | 2 | . | .
O=C(NCCN1C(=O)CSC1=O)C1CC(=O)N(c2ccccc2)C1 (centres undefined) | 2 | -3 | 3 | 5 | -5 | 10* | -6 | -1
CCOC(=O)c1cccc(NC(=O)CN(C)S(=O)(=O)c2ccc(Cl)s2)c1 | 0 | 2 | -1 | 5 | 5 | -2 | . | .
Cc1nnc(SCC(=O)N(Cc2ccccc2)C(C)(C)C)[nH]c1=O | 2 | 3 | 9 | -3 | 2 | 2 | . | .
COc1ccccc1NS(=O)(=O)c1ccc2oc(SCc3ccc(F)cc3)nc2c1 | 1 | -4 | 1 | 5 | -6 | 1 | . | .
COc1ccc(C(=O)Nc2ccc(S(=O)(=O)Nc3ncccn3)cc2)cc1OC | 14* | 2 | -7 | -2 | 12 | 4 | -9 | -5
O=C(OCc1ccccc1)N1CCC2CC1c1ccc(N3CCN(Cc4ccccc4)CC3)cc12 (centres undefined) | 14* | 6 | -1 | 3 | 1 | 5 | -2 | -1
Cc1cccc(NC2=C(NC(=O)c3ccccc3)C(=O)c3ccccc3C2=O)c1 | 6 | 7 | 1 | 1 | 12 | 10* | 5 | 4
CSC(=N/N=C(\N)c1cnccn1)SC | 6 | 5 | -6 | -4 | 6 | 13* | 5 | 1
O=C(NCCCN1CCOCC1)c1ccccc1 | 6 | 6 | -4 | 0 | 0 | 12* | -2 | 2
O=C(c1ccncc1)N1CC[C@H]2[C@H](CCCN2Cc2cc(F)cc(F)c2)C1 | -3 | -7 | 5 | 9 | -10 | 0 | . | .
Cc1ccnc(SCc2cc(=O)c(OC(=O)c3ccc([N+](=O)[O-])cc3)co2)n1 | 1 | -3 | 1 | 1 | -13 | 4 | . | .
CCN(CC(=O)NC1CCS(=O)(=O)C1)C(=O)C(c1ccccc1)c1ccccc1 (centres undefined) | 1 | -7 | -9 | -1 | 1 | 12* | -2 | 0
Cc1cccc(NC(=O)Cc2ccc(NC3=NC4CS(=O)(=O)CC4S3)cc2)c1 (centres undefined) | 4 | 2 | -6 | -7 | 10 | 9.7* | -3 | 0
CCn1c2ccccc2c2cc(NC(=O)CSc3nnc(-c4cccc(F)c4)o3)ccc21 | 8 | 8 | 6 | 4 | 11 | 13* | -17 | -18
O=C(NCc1ccc(Cl)cc1)O[C@H]1CC[C@@]23CCCN2C(=O)CCC[C@H]3C1 | 1 | -1 | -3 | -7 | 2 | 1 | . | .
CCOc1ccc(C(C)=O)cc1CSC(=N)N | -7 | -9 | -1 | 0 | -6 | 5 | . | .
C=CCN(CC#CCN(C)C(=O)c1cccn1C(=O)OC(C)(C)C)Cc1ccc(OC)cc1OC | 1 | 4 | -3 | -5 | 1 | 1 | . | .
SMILES | PLC-beta3 inh | ADAM17 inh | Tn6 DDE FP | Tn7 DDE FP | ADAM10 inh | PLC-gamma1 inh | PLCg1 ctr | PLCb3 confirm
CCOc1ccc(C(=O)c2cc([N+](=O)[O-])ccc2Cl)cc1 | 15* | 8 | -6 | 3 | 12 | 13* | -6 | -3
COC(=O)C1CN(Cc2cn(Cc3ccc(C)cc3)nn2)CCS(=O)(=O)N1Cc1ccc(Cl)cc1 (centres undefined) | -1 | 1 | 10 | -5 | -1 | 4 | . | .
Cc1cccc(NS(=O)(=O)c2ccc(C(=O)N3CCN(c4ccccc4O)CC3)cc2)c1C | -8 | 6 | -2 | 6 | 10 | 0 | . | .
O=C(NCCc1nc2ccccc2n1CCOc1ccc2cccnc2c1)C1CCCCC1 | 3 | -2 | -7 | 6 | 0 | 3 | . | .
O=C(NC1CCCN(Cc2ccc(Cl)cc2)C1)c1ccnc(Cl)c1 (centres undefined) | -13 | 6 | -9 | 2 | 10 | 11* | -8 | -2
C(=N\N1CCN(c2ccccn2)CC1)/c1ccccn1 | 3 | 3 | -12 | -3 | 0 | 9.7* | -2 | 1
COc1ccc(C(=O)Nc2cc(C)nc3ccccc23)cc1OC | 2 | 7 | 0 | 5 | 12 | 10* | -6 | -2
Clc1ccc(C2[C@H]3CN(Cc4ccc(-c5ccccc5)cc4)[C@H](c4ccccc4)C34CC2(c2ccccc2)C4)cn1 (some centres undefined) | 2 | 1 | 8 | 4 | 3 | 1 | . | .
COc1cccc(N2CCN(CC(=O)NCc3ccccc3C)CC2)c1 | -2 | 0 | 2 | -1 | -3 | -1 | . | .
O=C1NC(=O)C(=Cc2ccccc2)N1 | 11* | -2 | -6 | 0 | -2 | 8 | 0 | 4
O=C(NC1=NCCS1)C12CC3CC(CC(C3)C1)C2 | 11* | 5 | 3 | -2 | 10 | 6 | -4 | -2
COc1ccc(OCc2nnc(SCC(=O)N3c4ccccc4Sc4ccc(Cl)cc43)o2)cc1 | 0 | 0 | -6 | 4 | -3 | 9.6* | 9 | 4

Bioassay records (PubChem BioAssay)
